Source: ChEMBL document CHEMBL5346935, “Novel O-benzylcinnamic acid derivative L26 treats acute lung injury in mice by MD-2” (Eur J Med Chem, 2023)
Active and inactive are the calls of the source. The rule behind the calls is not given here.

Legend:
[1] = (§1) Antiinflammatory activity in LPS-induced HEK-Blue hTLR4 cells assessed as reduction in alkaline phosphatase activity at 10 uM pretreated with compound for 0.5 hr followed by LPS induction and measured after 24 hrs; type: functional, Homo sapiens; set-up: scale not given: the % may be the effect or the level left; details: time 24.5 hrs
Method in brief: (§2)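 HEK-Blue-TLR4 cells (2×10^4/well, DMEM with 10% FBS) were grown for 24 h, then pretreated with compound or DMSO for 0.5 h. LPS was added at 0.5 µg/mL for 24 h. Supernatant ALP activity was read at 405 nm with a kit. Values are mean ± SEM of three independent experiments.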

HEK-Blue hTLR4 = assay: as §1; type: functional; details: Homo sapiens, time 24.5 hrs; method in brief: as §2
[2] = Acute toxicity in ICR mouse assessed as pathological changes in lung at 1000 to 1500 mg/kg, IG measured after 10 days by H and E staining method; type: organism-based; details: in vivo, po, 240 h, dose 1000-1500 mg/kg, time 10 day
Method in brief: (§3)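 ICR mice (27 g ± 1 g; n = 24 total) given a single oral gavage dose on day 1 in CMC-Na with DMSO (<0.1%), dosing solution 50 mg/mL. Untreated mice served as controls. After 10 days, mice were sacrificed under general anaesthesia. Heart, liver, lung, spleen and kidney were harvested for H&E pathology.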

RAW264.7 [3] = assay: Antiinflammatory activity in LPS-induced mouse RAW264.7 cells assessed as decrease in LPS-induced TNF-alpha secretion pretreated for 30 mins followed by LPS-induction and measured after 24 hrs by ELISA analysis; type: functional, cell-based
Method in brief: (§4)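 RAW 264.7 macrophages were pretreated for 30 min with 1–10 µM compound or DMSO vehicle, then stimulated with LPS (0.5 µg/mL). After 24 h, supernatant IL-6 and TNF-α were measured by ELISA. Results are mean ± SEM of triplicates, expressed as percent of the LPS group, with Student's t-test.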

[4] = Toxicity in C57BL/6 mouse assessed as histopathological changes in lung at 5 mg/kg, po measured at 6 hrs by H and E staining analysis; type: organism-based; details: in vivo
Method in brief: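 Lungs from C57BL/6 mice given 5 mg/kg orally every 12 h for 36 h, then intratracheal LPS 5 mg/kg and sacrificed 6 h later, were fixed in 4% PFA, paraffin-embedded and stained with H&E.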

[5] = Acute toxicity in ICR mouse assessed as pathological changes in kidney at 1000 to 1500 mg/kg, IG measured after 10 days by H and E staining method; type: organism-based; details: in vivo, po, 240 h, dose 1000-1500 mg/kg, time 10 day; method in brief: as §3
[6] = Acute toxicity in ICR mouse assessed as pathological changes in heart at 1000 to 1500 mg/kg, IG measured after 10 days by H and E staining method; type: organism-based; details: in vivo, po, 240 h, dose 1000-1500 mg/kg, time 10 day; method in brief: as §3
Mus musculus [7] = assay: Antiinflammatory activity in LPS-induced C57BL/6 mouse acute lung injury model assessed as decrease in total protein level at 5 mg/kg, po administered every 12 hrs for 36 hrs followed by LPS-induction for 12 hrs and measured at 6 hrs post LPS challenge; type: functional, organism-based; details: time 54.0 hrs
Method in brief: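 Same C57BL/6 regimen: 5 mg/kg oral in 0.5% CMC-Na every 12 h for 36 h, then intratracheal LPS 5 mg/kg 12 h later, with sacrifice at 6 h. BALF was collected by rinsing the left lung with saline 4 times and centrifuged (1000 rpm, 4 °C, 10 min). Supernatant protein was measured by BCA assay.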

Mus musculus [8] = assay: In vivo Inhibition of NF-kappaB signalling pathway in mouse C57BL/6 lung assessed as upregulation of IkappaBalpha protein expression at 5 mg/kg, po measured for 6 hrs by Western blot analysis; type: functional, organism-based
Method in brief: (§5)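 In the C57BL/6 ALI model (5 mg/kg oral every 12 h for 36 h, then intratracheal LPS 5 mg/kg, sacrifice at 6 h), lung tissue was lysed in RIPA buffer with PMSF and protein was quantified by Bradford. Samples were run on 10% SDS-PAGE and immunoblotted for p65, phospho-p65 and IκB, with GAPDH as reference.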

RAW264.7 [9] = assay: Binding affinity to MD-2 in mouse RAW264.7 cells assessed as reduction in LPS/MD-2/TLR4 polymers formation incubated for 12 hrs by immunoprecipitation assay; type: cell-based
Mus musculus [10] = assay: Antiinflammatory activity in LPS-induced C57BL/6 mouse acute lung injury model assessed as decrease in […] TNF-alpha mRNA expression level at 5 mg/kg, po administered every 12 hrs for 36 hrs followed by LPS-induction for 12 hrs and measured at 6 hrs post LPS challenge by q-RTPCR analysis; type: functional, organism-based; details: time 54.0 hrs
Method in brief: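 C57BL/6 mice (8 per group) were gavaged with 5 mg/kg in 0.5% CMC-Na every 12 h for 36 h. LPS (5 mg/kg) was instilled intratracheally 12 h after the last dose. Mice were euthanized 6 h later and lung TNF-α mRNA was measured by real-time qRT-PCR.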

[11] = AUC (0 to t) in Sprague-Dawley rat at 10 mg/kg, po measured at 5 to 24 hrs by UPLC-MS/MS analysis; type: ADME, organism-based; set-up: dose 10 mg/kg, time upper 24 hrs, time lower 5 hrs, route po; details: in vivo
Method in brief: (§6)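 Male SD rats (200 g ± 20 g, n = 6) were dosed orally by gavage at 10 mg/kg, suspended in CMC-Na with DMSO (<0.1%). Tail-vein blood was drawn at 5 min, 15 min, 30 min, 1, 2, 4, 6, 9, 12 and 24 h and centrifuged. Plasma supernatant was precipitated with an equal volume of acetonitrile and run on UPLC-MS/MS. Parameters came from a non-compartmental fit.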

RAW264.7 [12] = assay: Antiinflammatory activity in LPS-induced mouse RAW264.7 cells assessed as decrease in LPS-induced IL-6 secretion pretreated for 30 mins followed by LPS-induction and measured after 24 hrs by ELISA analysis; type: functional, cell-based; method in brief: as §4
[13] = Acute toxicity in ICR mouse assessed as pathological changes in liver at 1000 to 1500 mg/kg, IG measured after 10 days by H and E staining method; type: organism-based; details: in vivo, po, 240 h, dose 1000-1500 mg/kg, time 10 day; method in brief: as §3
Mus musculus [14] = assay: In vivo Inhibition of NF-kappaB signalling pathway in mouse C57BL/6 lung assessed as decrease in phosphorylated p65 level at 5 mg/kg, po measured for 6 hrs by Western blot analysis; type: functional, organism-based; method in brief: as §5
Homo sapiens = organism: Homo sapiens; assay: Binding affinity to human recombinant MD-2 assessed as reduction in binding of LPS to MD-2 at 1 uM by ELISA analysis
[15] = Acute toxicity in ICR mouse assessed as pathological changes in spleen at 1000 to 1500 mg/kg, IG measured after 10 days by H and E staining method; type: organism-based; details: in vivo, po, 240 h, dose 1000-1500 mg/kg, time 10 day; method in brief: as §3
[16] = Half life in Sprague-Dawley rat at 10 mg/kg, po measured at 5 to 24 hrs by UPLC-MS/MS analysis; type: ADME, organism-based; details: in vivo, time 5-24 hrs; method in brief: as §6
Mus musculus [17] = assay: Antiinflammatory activity in LPS-induced C57BL/6 mouse acute lung injury model assessed as decrease in BALF ALP level at 5 mg/kg, po administered every 12 hrs for 36 hrs followed by LPS-induction for 12 hrs and measured at 6 hrs post LPS challenge by ELISA analysis; details: time 54.0 hrs
[18] = Cmax in Sprague-Dawley rat at 10 mg/kg, po measured at 5 to 24 hrs by UPLC-MS/MS analysis; type: ADME, organism-based; set-up: dose 10 mg/kg, time 5-24 hrs, route po; details: in vivo; method in brief: as §6
[19] = AUC (0 to infinity) in Sprague-Dawley rat at 10 mg/kg, po measured at 5 to 24 hrs by UPLC-MS/MS analysis; type: ADME, organism-based; set-up: time lower 5 hrs, dose 10 mg/kg, time upper 24 hrs, route po; details: in vivo; method in brief: as §6
[20] = Tmax in Sprague-Dawley rat at 10 mg/kg, po measured at 5 to 24 hrs by UPLC-MS/MS analysis; type: ADME, organism-based; details: in vivo, time 5-24 hrs; method in brief: as §6

CC(C)c1ccc(COc2ccc(/C=C/C(=O)Nc3nc4ccccc4s3)cc2)cc1
Activity [1]: 14.04%

O=C(/C=C/c1ccc(OCc2ccc3ccccc3c2)cc1)Nc1nc2ccccc2[nH]1
Activity [1]: 9.07%

COc1cccc(COc2ccc(/C=C/C(=O)Nc3nc4ccccc4s3)cc2)c1
Activity [1]: 14.12%

Cc1cccc(COc2ccc(/C=C/C(=O)Nc3nccs3)cc2)c1
Activity [1]: 2.28%

O=C(/C=C/c1ccc(OCc2c(Cl)cccc2Cl)cc1)Nc1nc2ccccc2[nH]1
Activity [1]: 19.64%

O=C(/C=C/c1ccc(OCc2cccc(F)c2)cc1)Nc1nc2ccccc2s1
Activity [1]: 19%

Cc1ccc(COc2ccc(/C=C/C(=O)Nc3nc4ccccc4[nH]3)cc2)cc1
Activity [1]: 43.08%

O=C(/C=C/c1ccc(OCc2ccc3ccccc3c2)cc1)Nc1nc2ccccc2s1
Activity [1]: 14.17%

O=C(/C=C/c1ccc(OCc2ccc(F)cc2)cc1)Nc1nc2ccccc2s1
Activity [1]: 12.84%

O=C(/C=C/c1ccc(OCc2c(Cl)cccc2Cl)cc1)Nc1nccs1
Activity [1]: 8.16%

O=C(/C=C/c1ccc(OCc2cccc(F)c2)cc1)Nc1nccs1
Activity [1]: 7.66%

CC(C)c1ccc(COc2ccc(/C=C/C(=O)Nc3nccs3)cc2)cc1
Activity (HEK-Blue hTLR4): inactive

COc1cccc(COc2ccc(/C=C/C(=O)Nc3nc4ccccc4[nH]3)cc2)c1
Activity [2]: Non-Toxic
IC50 (RAW264.7 [3]): 8.41 µM
Activity (RAW264.7 [3]; dose 1-10 µM, time 24.5 hrs): Dose-Dependent Effect
Activity [4]: Non-Toxic
Activity [5]: Non-Toxic
Activity [6]: Non-Toxic
Activity (Mus musculus [7]): Active
Activity (Mus musculus [8]): Active
Activity (RAW264.7 [9]): Active
Activity (Mus musculus [10]): Active
AUC(0-t) [11]: 462 ng·h/mL
IC50 (RAW264.7 [12]): 2.58 µM
Activity (RAW264.7 [12]; dose 1-10 µM, time 24.5 hrs): Dose-Dependent Effect
Activity [13]: Non-Toxic
inhibition (Mus musculus [14]): Active
Activity [1]: 64.3%
Activity (Homo sapiens): Active
Activity [15]: Non-Toxic
half-life [16]: 4.25 h
Activity (Mus musculus [17]): Active
Cmax [18]: 163 ng/mL
AUC(0-inf) [19]: 465 ng·h/mL
Tmax [20]: 3.5 h

O=C(/C=C/c1ccc(OCc2ccc(F)cc2)cc1)Nc1nccs1
Activity [1]: 12.05%

O=C(/C=C/c1ccc(OCc2cccc(F)c2)cc1)Nc1nc2ccccc2[nH]1
Activity [1]: 55.45%

COc1cccc(COc2ccc(/C=C/C(=O)Nc3nccs3)cc2)c1
Activity (HEK-Blue hTLR4): inactive

O=C(/C=C/c1ccc(OCc2ccc3ccccc3c2)cc1)Nc1nccs1
Activity [1]: 3.63%

O=C(/C=C/c1ccc(OCc2ccc(F)cc2)cc1)Nc1nc2ccccc2[nH]1
Activity [1]: 29.65%

O=C(/C=C/c1ccc(OCc2c(Cl)cccc2Cl)cc1)Nc1nc2ccccc2s1
Activity [1]: 11.99%

O=C(/C=C/c1ccc(OCc2cccc(Cl)c2)cc1)Nc1nccs1
Activity (HEK-Blue hTLR4): inactive

Cc1cccc(COc2ccc(/C=C/C(=O)Nc3nc4ccccc4s3)cc2)c1
Activity [1]: 9.26%

COc1ccc(COc2ccc(/C=C/C(=O)Nc3nc4ccccc4s3)cc2)cc1
Activity [1]: 16.39%

Cc1ccc(COc2ccc(/C=C/C(=O)Nc3nc4ccccc4s3)cc2)cc1
Activity (HEK-Blue hTLR4): inactive

O=C(/C=C/c1ccc(OCc2cccc(Cl)c2)cc1)Nc1nc2ccccc2[nH]1
Activity [1]: 41.13%

COc1ccc(COc2ccc(/C=C/C(=O)Nc3nccs3)cc2)cc1
Activity (HEK-Blue hTLR4): inactive

O=C(O)/C=C/c1ccccc1 [CINNAMIC ACID]
Activity [1]: 9.51%

Cc1ccc(COc2ccc(/C=C/C(=O)Nc3nccs3)cc2)cc1
Activity [1]: 15.31%

O=C(/C=C/c1ccc(OCc2cccc(Cl)c2)cc1)Nc1nc2ccccc2s1
Activity (HEK-Blue hTLR4): inactive
